Data published in ChEMBL document CHEMBL1144429, “Computational strategies in discovering novel non-nucleoside inhibitors of HIV-1 RT” (J Med Chem, 2005).

What was measured:
[1] = target: Human immunodeficiency virus type 1 reverse transcriptase (Human immunodeficiency virus 1, UniProt Q72547); assay: Concentration required to inhibit in vitro RNA-dependent DNA polymerase activity of reverse transcriptase
Summary of the method: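 Recombinant HIV-1 RT. RNA-dependent DNA polymerase activity was measured in vitro. IC50 is the concentration inhibiting this polymerase activity by 50%.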

MT4 [2] = assay: Ratio of CC50 to that of EC50; format: functional, Homo sapiens
Summary of the method: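 Selectivity index is calculated as CC50/EC50. Both values come from the parallel MT-4 assays: cell viability for CC50 and protection from HIV-1-induced cytopathic effect for EC50.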

MT4 [3] = assay: Cytotoxic concentration required to reduce MT-4 cell viability; format: functional; settings: Homo sapiens
Summary of the method: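 Viability of MT-4 cells was measured with compound alone, in parallel with the HIV-1 cytopathic-effect assay. CC50 is the concentration reducing MT-4 cell viability by 50%.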

MT4 [4] = assay: Concentration required to reduce HIV-1-induced cytopathic effect in MT-4 cells; format: functional, cell-based; settings: Homo sapiens
Summary of the method: (§1)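 MT-4 cells infected with HIV-1. The read-out is protection against virus-induced cytopathic effect. EC50 is the concentration giving a 50% reduction of the cytopathic effect. Uninfected MT-4 cytotoxicity was run in parallel.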

MT4 [5] = assay: Concentration required to reduce HIV-1-induced cytopathic effect in MT-4 cells; NA = not active; format: functional, cell-based, Homo sapiens; summary of the method: as §1
CCRF-CEM [6] = assay: Concentration required to protect CEM cells against Mutant K103N Strain; format: functional, cell-based; settings: Homo sapiens
Summary of the method: (§2)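 CEM cell cultures were infected with mutant HIV-1 strains, each carrying a single NNRTI-resistance mutation in RT. EC50 is the concentration protecting CEM cells against HIV-induced cytopathogenicity by 50%.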

CCRF-CEM [7] = assay: Concentration required to protect CEM cells against Mutant L100I Strain; format: functional, cell-based; settings: Homo sapiens; summary of the method: as §2
MT4 [8] = assay: Compound was tested for inhibition of the cytopathic effects of HIV-1 (IIIB) in MT-4 cells; format: functional, cell-based; settings: Homo sapiens
Summary of the method: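 HIV-1-induced cytopathic effect measured in MT-4 cell cultures. EC50 is the concentration reducing the cytopathic effect by 50%. Cytotoxicity in MT-4 cells was run in parallel.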

CCRF-CEM [9] = assay: Concentration required to protect CEM cells against Mutant E138K Strain; format: functional, cell-based; settings: Homo sapiens; summary of the method: as §2
CCRF-CEM [10] = assay: Concentration required to protect CEM cells against Mutant Y181C Strain; format: functional, cell-based; settings: Homo sapiens; summary of the method: as §2
CCRF-CEM [11] = assay: Concentration required to protect CEM cells against Mutant Y188H Strain; format: functional, cell-based; settings: Homo sapiens; summary of the method: as §2

SMILES | IC50 [1] [µM] | Ratio (MT4 [2]) | CC50 (MT4 [3]) [µM] | EC50 (MT4 [4]) [µM] | EC50 (MT4 [5]) | EC50 (CCRF-CEM [6]) [µM] | EC50 (CCRF-CEM [7]) [µM] | EC50 (MT4 [8]) [µM] | EC50 (CCRF-CEM [9]) [µM] | EC50 (CCRF-CEM [10]) [µM] | EC50 (CCRF-CEM [11]) [µM]
Oc1nc2cc(Cl)ccc2n1Cc1c(F)cccc1F | 60 | >14 | > 424 | 29.6 | – | – | – | – | – | – | –
O=c1oc2ccc(Cl)cc2n1Cc1c(F)cccc1F | 20 | >91 | > 382 | 3.72 | – | – | – | – | – | – | –
CC(C)c1ccc(Cn2c(O)nc3ccc(Cl)cc32)cc1 | 16.2 | >147 | > 415 | 2.83 | – | – | – | – | – | – | –
Oc1nc2ccc(Cl)cc2n1Cc1c(Cl)cccc1Cl | 7.5 | 83 | 315 | 3.79 | – | – | – | – | – | – | –
Oc1nc2ccc(Cl)cc2n1Cc1cccc2ccccc12 | 12.7 | 57 | 50 | 0.87 | – | – | – | – | – | – | –
Oc1nc2ccc(Cl)cc2n1CC1CCCCC1 | 50 | – | 9.5 | – | Not Active | – | – | – | – | – | –
Oc1nc2ccc(Cl)cc2n1Cc1ccc2ccccc2c1 | 5.2 | >64 | > 405 | 6.35 | – | – | – | – | – | – | –
O=c1[nH]c2ccc(Cl)cc2n1Cc1c(F)cccc1F | 2.86 | >1766 | > 424 | 0.24 | – | > 20 | 2 | 0.24 | 2.9 | > 20 | > 20
Fc1cccc(F)c1C1SCc2nc3ccccc3n21 (configuration not stated) [THIAZOLOBENZIMIDAZOLE] | 24.6 | 45 | 50 | 1.1 | – | 15.6 | 3.12 | 1.39 | 1.73 | 13.8 | 4.16
